Measured values published in ChEMBL document CHEMBL2331357, “Bioassay-guided isolation of proanthocyanidins with antiangiogenic activities” (J Nat Prod, 2013).
Activity calls are given as the source filed them. No cut-off for these calls is given here.

Experiments:
Gallus gallus [1] = species on record: Gallus gallus; assay: Antiangiogenic activity in chicken embryo chorioallantoic membrane model assessed as inhibition of blood vessels growth at 2 ug/egg after 4 days; assay type: functional, tissue-based
Summary of the method: (§1)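 Fertilized chicken eggs incubated at 37 °C, humidified, turned several times; after 4 days a 1 cm2 window opened on the broad side. Test material applied per egg; controls received albumen (100 μL/egg); retinoic acid 2 μg/egg as positive control; at least five eggs per dose. Eggs reincubated two days, then vessels photographed under microscope; branch points compared with albumen controls; mean ± SD of three experiments, Student's t-test.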

Gallus gallus [2] = species on record: Gallus gallus; assay: Antiangiogenic activity in chicken embryo chorioallantoic membrane model assessed as reduction of capillary formation at 2 ug/egg after 4 days; assay type: functional, tissue-based; summary of the method: as §1
Placenta growth factor = biological target: T1, Placenta growth factor (Homo sapiens, UniProt P49763); assay: Binding affinity to recombinant PIGF1 (unknown origin) measured for 60 seconds by surface plasmon resonance assay
T1 sequence (P49763 whole entry): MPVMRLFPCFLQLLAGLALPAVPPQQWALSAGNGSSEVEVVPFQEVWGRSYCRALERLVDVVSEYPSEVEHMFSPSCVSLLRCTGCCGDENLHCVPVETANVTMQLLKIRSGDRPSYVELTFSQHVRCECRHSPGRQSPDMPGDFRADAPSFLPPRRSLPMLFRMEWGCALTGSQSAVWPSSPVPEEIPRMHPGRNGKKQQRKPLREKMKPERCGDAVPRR
Summary of the method: (§2)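 Biacore CM5 chip; proteins (100 μg/mL in 10 mM NaOAc, pH 5.0) amine-coupled to 8−12 kRU alongside BSA and unmodified reference surfaces. Compounds from 4 mM DMSO stocks diluted 1:200 in PBS (10 mM NaH2PO4, 150 mM NaCl, pH 7.4; final DMSO 0.5%), 2-fold six-point series typically 0.025−1 μM, triplicate aliquots with buffer blanks. Association and dissociation recorded; thermodynamic KD derived.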

Jurkat = assay: Cytotoxicity against human Jurkat cells after 24 to 72 hrs by MTT assay; assay type: cell-based
Summary of the method: (§3)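 Cells kept in DMEM with 10% FBS, 2 mM L-glutamine, penicillin/streptomycin, 37 °C, 5% CO2, subcultured every two days. Seeded at 1 × 10^4 cells/well and grown without or with various compound concentrations; cell number quantified by MTT conversion at 24, 48 and 72 h. IC50 from at least two independent experiments in triplicate.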

[3] = biological target: T2, Vascular endothelial growth factor A, long form (Homo sapiens, UniProt P15692); assay: Binding affinity to recombinant VEGFA (unknown origin) measured for 60 seconds by surface plasmon resonance assay; summary of the method: as §2
T2 sequence (P15692 whole entry): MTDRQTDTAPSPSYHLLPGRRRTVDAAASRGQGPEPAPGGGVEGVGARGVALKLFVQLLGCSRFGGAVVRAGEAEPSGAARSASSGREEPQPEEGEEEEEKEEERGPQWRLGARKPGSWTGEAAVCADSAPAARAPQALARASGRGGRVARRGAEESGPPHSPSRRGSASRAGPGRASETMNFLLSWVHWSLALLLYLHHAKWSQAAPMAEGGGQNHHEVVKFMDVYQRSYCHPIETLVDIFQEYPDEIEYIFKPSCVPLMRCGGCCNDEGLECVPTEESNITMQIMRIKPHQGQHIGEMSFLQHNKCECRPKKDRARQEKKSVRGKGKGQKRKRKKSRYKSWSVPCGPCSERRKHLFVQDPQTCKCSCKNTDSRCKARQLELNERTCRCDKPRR

MCF7 = assay: Cytotoxicity against human MCF7 cells after 24 to 72 hrs by MTT assay; assay type: cell-based; summary of the method: as §3
[4] = Antiangiogenic activity in chicken embryo chorioallantoic membrane model assessed as inhibition of blood vessels growth after 4 days; assay type: functional, tissue-based, Gallus gallus; summary of the method: as §1
Gallus gallus [5] = species on record: Gallus gallus; assay: Antiangiogenic activity in chicken embryo chorioallantoic membrane model assessed as reduction of junction of blood vessels at 10 ug/egg after 4 days; assay type: functional, tissue-based; summary of the method: as §1
Gallus gallus [6] = species on record: Gallus gallus; assay: Antiangiogenic activity in chicken embryo chorioallantoic membrane model assessed as reduction of size of blood vessels at 10 ug/egg after 4 days; assay type: functional, tissue-based; summary of the method: as §1
[7] = biological target: T3, Vascular endothelial growth factor receptor 1 (Homo sapiens, UniProt P17948); assay: Inhibition of recombinant VEGF-A/VEGFR-1 (unknown origin) interaction after 1 hr by ELISA
T3 sequence (P17948 whole entry): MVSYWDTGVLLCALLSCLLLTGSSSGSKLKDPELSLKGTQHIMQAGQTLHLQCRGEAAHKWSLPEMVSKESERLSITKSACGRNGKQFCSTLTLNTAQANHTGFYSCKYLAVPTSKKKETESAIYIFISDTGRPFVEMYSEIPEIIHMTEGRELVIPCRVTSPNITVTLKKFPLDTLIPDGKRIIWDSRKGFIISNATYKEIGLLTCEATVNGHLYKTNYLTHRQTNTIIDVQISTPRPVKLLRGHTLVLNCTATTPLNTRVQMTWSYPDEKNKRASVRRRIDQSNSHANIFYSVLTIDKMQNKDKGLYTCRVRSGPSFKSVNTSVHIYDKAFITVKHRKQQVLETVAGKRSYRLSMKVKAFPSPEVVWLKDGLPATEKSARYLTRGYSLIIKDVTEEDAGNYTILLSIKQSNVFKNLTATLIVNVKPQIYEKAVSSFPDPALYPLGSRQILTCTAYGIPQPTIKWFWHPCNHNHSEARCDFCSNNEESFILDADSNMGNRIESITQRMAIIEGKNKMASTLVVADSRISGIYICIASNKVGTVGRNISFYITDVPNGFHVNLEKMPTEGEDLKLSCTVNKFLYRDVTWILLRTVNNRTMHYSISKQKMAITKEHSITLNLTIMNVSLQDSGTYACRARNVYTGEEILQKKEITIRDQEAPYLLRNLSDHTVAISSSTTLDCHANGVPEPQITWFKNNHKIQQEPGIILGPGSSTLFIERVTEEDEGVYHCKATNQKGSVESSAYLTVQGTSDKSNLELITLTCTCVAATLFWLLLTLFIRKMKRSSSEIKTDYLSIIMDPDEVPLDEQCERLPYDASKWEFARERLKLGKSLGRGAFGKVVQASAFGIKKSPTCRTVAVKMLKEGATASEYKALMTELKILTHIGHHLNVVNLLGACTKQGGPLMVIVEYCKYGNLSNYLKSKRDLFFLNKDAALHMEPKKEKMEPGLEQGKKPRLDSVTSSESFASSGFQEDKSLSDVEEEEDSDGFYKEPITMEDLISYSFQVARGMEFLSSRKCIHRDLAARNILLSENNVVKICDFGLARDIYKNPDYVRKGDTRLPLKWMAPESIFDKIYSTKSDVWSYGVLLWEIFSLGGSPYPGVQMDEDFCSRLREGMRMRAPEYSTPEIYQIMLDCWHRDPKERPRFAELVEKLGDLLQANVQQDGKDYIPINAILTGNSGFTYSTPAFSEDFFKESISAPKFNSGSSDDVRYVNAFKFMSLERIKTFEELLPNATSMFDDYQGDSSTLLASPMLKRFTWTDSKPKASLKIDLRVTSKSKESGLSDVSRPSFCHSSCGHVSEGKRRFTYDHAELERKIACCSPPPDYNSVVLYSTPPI
Summary of the method: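 Competitive ELISA: Fc/VEGFR-1 coated at 0.5 μg/mL for 16 h at RT, blocked 3 h with 1% BSA. PlGF-1 (5 ng/mL) or VEGF-A (10 ng/mL) in PBS with 0.1% BSA, 5 mM EDTA, 0.004% Tween 20 added with DMSO-dissolved compound, 1 h 37 °C then 1 h RT. Biotinylated anti-ligand antibody, avidin–biotin-HRP, o-phenylenediamine/H2O2 detection at 490 nm; triplicate points, repeated twice.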

[8] = biological target: T3, Vascular endothelial growth factor receptor 1; assay: Inhibition of recombinant PlGF-1/VEGFR-1 (unknown origin) interaction after 1 hr by ELISA
Gallus gallus [9] = species on record: Gallus gallus; assay: Antiangiogenic activity in chicken embryo chorioallantoic membrane model assessed as reduction of length of blood vessels at 10 ug/egg after 4 days; assay type: functional, tissue-based; summary of the method: as §1
Gallus gallus [10] = species on record: Gallus gallus; assay: Antiangiogenic activity in chicken embryo chorioallantoic membrane model assessed as reduction of number of blood vessels at 10 ug/egg after 4 days; assay type: functional, tissue-based; summary of the method: as §1
Gallus gallus [11] = species on record: Gallus gallus; assay: Antiangiogenic activity in chicken embryo chorioallantoic membrane model assessed as inhibition of blood vessels growth at 10 ug/egg after 4 days; assay type: functional, tissue-based; summary of the method: as §1

SMILES	Kd (Placenta growth factor; read-out: Kd) [µM]	Kd ([3]; read-out: Kd) [µM]	IC50 (Jurkat) [µM]	IC50 (MCF7) [µM]	also measured
CC1=C(/C=C/C(C)=C/C=C/C(C)=C/C(=O)O)C(C)(C)CCC1	–	–	–	–	growth inhibition (GI) (Gallus gallus [1]): 75.5%; Activity (Gallus gallus [2]): Active
Oc1cc(O)c2c(c1)O[C@@]1(c3ccc(O)c(O)c3)Oc3cc(O)c4c(c3[C@@H]2[C@H]1O)O[C@H](c1ccc(O)c(O)c1)[C@H](O)C4 [PROANTHOCYANIDIN A2]	–	–	> 70	> 70	Kd (Placenta growth factor): Not Active; Kd [3]: Not Active
Oc1ccc([C@@H]2C[C@@H](c3c(O)cc(O)c4c3O[C@H](c3ccc(O)cc3)[C@H](O)C4)c3c(O)cc(O)cc3O2)cc1	–	–	> 70	> 70	Kd (Placenta growth factor): Not Active; Kd [3]: Not Active
Oc1cc(O)c2c(c1)O[C@@]1(c3ccc(O)c(O)c3)Oc3cc(O)c4c(c3[C@@H]2[C@H]1O)O[C@H](c1ccc(O)c(O)c1)[C@@H](O)C4 [PROANTHOCYANIDIN A1]	0.394	0.476	> 70	> 70	–
O=c1cc(-c2ccc(O)c(-c3c(O)cc(O)c4c(=O)cc(-c5ccc(O)cc5)oc34)c2)oc2cc(O)cc(O)c12 [AMENTOFLAVONE]	0.0082	0.0165	–	–	–
Oc1ccc([C@@H]2C[C@@H](c3c(O)cc(O)c4c3O[C@H](c3ccc(O)cc3)[C@@H](O)C4)c3c(O)cc(O)cc3O2)cc1	0.011	0.016	> 70	> 70	IC50 [4]: 9.79 µg; Activity (Gallus gallus [5]): Active; Activity (Gallus gallus [6]): Active; IC50 [7]: 50 µM; IC50 [8]: 15 µM; Activity (Gallus gallus [9]): Active; Activity (Gallus gallus [10]): Active; growth inhibition (GI) (Gallus gallus [11]): 56.2%
Oc1ccc([C@H]2Oc3c(c(O)cc4c3[C@H]3c5c(O)cc(O)cc5O[C@@](c5ccc(O)c(O)c5)(O4)[C@@H]3O)C[C@@H]2O)cc1 [GERANIN B]	0.023	0.048	> 70	> 70	IC50 [7]: 65 µM
